Experimental data reported in ChEMBL document CHEMBL1147256, “Antibacterial xanthones from the leaves of Garcinia nigrolineata” (2003).
In brackets after ≈: the same amount, converted by molar mass. Activity calls are given as the source filed them. The rule behind the calls is not given here.

What follows are molecules tested on Staphylococcus aureus (assay: Antibacterial activity against methicillin-resistant Staphylococcus aureus at 16 ug/mL after 18 hrs by agar microdilution method).
Format: functional, organism-based

Q: How did the Activity turn out when `CC(C)=CCc1c(O)c(CC=C(C)C)c2oc3c(O)cccc3c(=O)c2c1O` was run?
A: The Activity was “Active”.

Each molecule was assayed on Staphylococcus aureus (assay: Antibacterial activity against methicillin-resistant Staphylococcus aureus at 32 ug/mL after 18 hrs by agar microdilution method).
Format: functional, organism-based

Q: `CC(C)=CCc1c2c(c3oc4c(O)cccc4c(=O)c3c1O)C=CC(C)(C)O2` was tested. Which Activity did it give?
A: Its Activity is “Active”.

Each molecule was assayed on Staphylococcus aureus (assay: Antibacterial activity against methicillin-resistant Staphylococcus aureus after 18 hrs by agar microdilution method).
Format: functional
Summary of the method: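 MRSA clinical isolate from Songklanakarin Hospital. Compounds were dissolved in DMSO, serially 2-fold diluted and mixed 1:100 into melted Mueller-Hinton agar, giving final concentrations of 128 to 0.03 μg/mL. Inoculum was spotted onto the agar and incubated at 35 °C for 18 h. MIC was the lowest concentration with no visible growth. Vancomycin was the positive control; DMSO-agar was the growth control.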

Q: Which Activity does the source give for `CC(C)(O)CCc1ccc(O)c2oc3cc4c(c(O)c3c(=O)c12)C=CC(C)(C)O4` here?
A: The Activity was “inactive”.

Q: With `CC(C)=CCc1ccc(O)c2oc3cc4c(c(O)c3c(=O)c12)C=CC(C)(C)O4` as the molecule, how does the Activity read?
A: Its Activity is “inactive”.

Q: `CC(C)(O)CCc1c2c(c(O)c3c(=O)c4cccc(O)c4oc13)CCC(C)(C)O2` was tested. Which Activity did it give?
A: The Activity was “inactive”.

Q: For `CC(C)=CCc1c2c(c3oc4c(O)cccc4c(=O)c3c1O)CCC(C)(C)O2`, which Activity is on record?
A: Its Activity is “inactive”.

Q: For `CC(C)=CCc1c(O)cc2oc3c(O)ccc(CCC(C)(C)O)c3c(=O)c2c1O` [NIGROLINEAXANTHONE N], which MIC is on record?
A: Its MIC is 4 µg/mL (≈ 10 µM).

Q: How did the Activity turn out when `CC(C)=CCc1ccc(O)c2oc3cc4c(c(O)c3c(=O)c12)CCC(C)(C)O4` was run?
A: Its Activity is “inactive”.

Q: `CCOC(C)(C)CCc1c(O)cc2oc3c(O)ccc(CCC(C)(C)O)c3c(=O)c2c1O` was tested. Which Activity did it give?
A: The Activity was “inactive”.

Q: For `CC(C)=CCC/C(C)=C/CCC1(C)C=Cc2c(cc(O)c3c(=O)c4cccc(O)c4oc23)O1` (configuration not stated), which Activity is on record?
A: The Activity was “inactive”.

Q: Which Activity does the source give for `COC(C)(C)CCc1ccc(O)c2oc3cc(O)c(CC=C(C)C)c(O)c3c(=O)c12` here?
A: The Activity was “inactive”.

Q: How did the Activity turn out when `CC(C)(O)CCc1ccc(O)c2oc3cc4c(c(O)c3c(=O)c12)CCC(C)(C)O4` was run?
A: The Activity was “inactive”.
